According to ChEMBL document CHEMBL1629436, “Synthesis and biological evaluation of new camptothecin derivatives obtained by modification of position 20” (Bioorg Med Chem, 2010):
Activity calls are given as the source filed them. No cut-off for these calls is given here.

Experiments:
[1] = tested on: A-431; experiment: Cytotoxicity against human A431 cells after 72 hrs by trypan blue assay; assay type: functional, cell-based; details: A-431, 72 h
In short: (§1)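 A-431, HeLa and HL-60 cells at 4×10^4 per well, incubated 24 h. HeLa and A-431 then received fresh medium. Graded compound concentrations were added for a further 72 h at 37 °C, 5% CO2. Viability was counted by Trypan blue exclusion. IC50 is the concentration giving 50% reduction in cell number versus control: ≥3 independent experiments, triplicate samples, mean ± SD.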

[2] = tested on: HeLa; experiment: Cytotoxicity against human HeLa cells after 72 hrs by trypan blue assay; assay type: functional, cell-based; in short: as §1
[3] = tested on: HL-60; experiment: Cytotoxicity against human HL60 cells after 72 hrs by trypan blue assay; assay type: functional, cell-based; details: HL-60, 72 h; in short: as §1
[4] = tested on: A2C12; experiment: Cytotoxicity against mouse A2C12 cells after 24 to 96 hrs by MTS assay; assay type: functional, cell-based
In short: (§2)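 Mouse transgenic lines plated at 10^3 cells/well and left 24 h to attach. Drugs diluted in medium were added for 24 or 96 h. CellTiter 96 AQueous One (MTS) reagent was then added for 1 h at 37 °C, with absorbance read at 490 nm. Each condition was run in quintuplicate, and cytotoxicity was expressed as percent of controls.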

[5] = tested on: yB8; experiment: Cytotoxicity against mouse yB8 cells after 24 to 96 hrs by MTS assay; assay type: functional, cell-based; in short: as §2
[6] = tested on: yD12; experiment: Cytotoxicity against mouse yD12 cells after 24 to 96 hrs by MTS assay; assay type: functional, cell-based; in short: as §2
[7] = organism: Mus musculus; experiment: Cytotoxicity against mouse betaD10 cells after 24 to 96 hrs by MTS assay; assay type: functional, cell-based; in short: as §2
[8] = tested on: yA7; experiment: Cytotoxicity against mouse yA7 cells after 24 to 96 hrs by MTS assay; assay type: functional, cell-based; in short: as §2
[9] = tested on: yA3; experiment: Cytotoxicity against mouse yA3 cells after 24 to 96 hrs by MTS assay; assay type: functional, cell-based; in short: as §2
[10] = tested on: B3; experiment: Cytotoxicity against mouse B3 cells after 24 to 96 hrs by MTS assay; assay type: functional, cell-based; in short: as §2
[11] = organism: Mus musculus; experiment: Cytotoxicity against mouse betaD5 cells after 24 to 96 hrs by MTS assay; assay type: functional, cell-based; in short: as §2
[12] = tested on: A2B1; experiment: Cytotoxicity against mouse A2B1 cells after 24 to 96 hrs by MTS assay; assay type: functional, cell-based; in short: as §2
[13] = tested on: Craf/Cmyc; experiment: Cytotoxicity against mouse Craf/Cmyc cells after 24 to 96 hrs by MTS assay; assay type: functional, cell-based; in short: as §2
[14] = tested on: Nucleic Acid; experiment: Binding affinity to salmon testes DNA by linear flow dichroism analysis; assay type: nucleic-acid assay; details: Salmonidae
In short: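 Salmon testes DNA (1.9 × 10^-3 M) in ETN buffer (10 mM Tris, 10 mM NaCl, 1 mM EDTA, pH 7). Linear dichroism spectra were recorded at 25 °C over a range of [drug]/[DNA] ratios on a spectropolarimeter converted for LD.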

[15] = organism: Bos taurus; experiment: Inhibition of calf thymus topoisomerase 1-mediated relaxation of supercoiled pBR322 at 100 uM after 60 mins using ethidium bromide staining by agarose gel electrophoresis
In short: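 Supercoiled pBR322 (0.25 µg) with 2 U calf thymus topoisomerase I and test compound, 60 min at 37 °C in 20 µl reaction buffer. Stopped with SDS/bromophenol blue/glycerol plus 50 µg/mL proteinase K, 30 min at 37 °C. Run on 1% agarose at room temperature, stained with ethidium bromide 1 µg/mL in TAE, imaged under UV.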

[16] = target: DNA topoisomerase 2-alpha (Homo sapiens) (UniProt P11388); experiment: Inhibition of human recombinant topoisomerase 2alpha-mediated relaxation of supercoiled pBR322 at up to 100 uM after 60 mins using ethidium bromide staining by agarose gel electrophoresis
In short: (§3)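 Supercoiled pBR322 (0.25 µg) with 1 U human recombinant topoisomerase IIα and test compound, 60 min at 37 °C in 20 µl reaction buffer. Stopped with SDS/bromophenol blue/glycerol plus 50 µg/mL proteinase K, 30 min at 37 °C. Separated on 1% agarose at room temperature, ethidium bromide stained (1 µg/mL, TAE), UV-visualized.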

[17] = tested on: A2B1; experiment: Induction apoptosis in mouse A2B1 cells assessed as relative caspase activity at 10 uM/L after 2 hrs by rhodamine 110 fluorescence assay; assay type: functional, cell-based
In short: (§4)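 Cells were pretreated with compound (10 µmol/L) for 2 h. The cell-permeable caspase substrate (Asp)2-rhodamine 110 (10 µmol/L) was then added for 2 h more. Caspase cleavage releases fluorescent rhodamine 110, and the read-out was mean fluorescence.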

[18] = tested on: A2C12; experiment: Induction apoptosis in mouse A2C12 cells assessed as relative caspase activity at 10 uM/L after 2 hrs by rhodamine 110 fluorescence assay; assay type: functional, cell-based; in short: as §4
[19] = tested on: B3; experiment: Induction apoptosis in mouse B3 cells assessed as relative caspase activity at 10 uM/L after 2 hrs by rhodamine 110 fluorescence assay; assay type: functional, cell-based; in short: as §4
[20] = organism: Mus musculus; experiment: Induction apoptosis in mouse betaD5 cells assessed as relative caspase activity at 10 uM/L after 2 hrs by rhodamine 110 fluorescence assay; assay type: functional, cell-based; in short: as §4
[21] = organism: Mus musculus; experiment: Induction apoptosis in mouse betaD10 cells assessed as relative caspase activity at 10 uM/L after 2 hrs by rhodamine 110 fluorescence assay; assay type: functional, cell-based; in short: as §4
[22] = tested on: Craf/Cmyc; experiment: Induction apoptosis in mouse Craf/Cmyc cells assessed as relative caspase activity at 10 uM/L after 2 hrs by rhodamine 110 fluorescence assay; assay type: functional; in short: as §4
[23] = tested on: yA3; experiment: Induction apoptosis in mouse yA3 cells assessed as relative caspase activity at 10 uM/L after 2 hrs by rhodamine 110 fluorescence assay; assay type: functional, cell-based; in short: as §4
[24] = tested on: yA7; experiment: Induction apoptosis in mouse yA7 cells assessed as relative caspase activity at 10 uM/L after 2 hrs by rhodamine 110 fluorescence assay; assay type: functional, cell-based; in short: as §4
[25] = tested on: yB8; experiment: Induction apoptosis in mouse yB8 cells assessed as relative caspase activity at 10 uM/L after 2 hrs by rhodamine 110 fluorescence assay; assay type: functional, cell-based; in short: as §4
[26] = tested on: yD1; experiment: Induction apoptosis in mouse yD1 cells assessed as relative caspase activity at 10 uM/L after 2 hrs by rhodamine 110 fluorescence assay; assay type: functional, cell-based; in short: as §4
[27] = tested on: yD12; experiment: Induction apoptosis in mouse yD12 cells assessed as relative caspase activity at 10 uM/L after 2 hrs by rhodamine 110 fluorescence assay; assay type: functional, cell-based; in short: as §4
[28] = tested on: A2B1; experiment: Induction apoptosis in mouse A2B1 cells assessed as ROS production at 10 uM/L using DCFH-DA by flow cytometry relative to control; assay type: functional, cell-based
In short: (§5)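 Transgenic mouse cells exposed to compound at 10 µmol/L. ROS generation was measured by flow cytometry using the probe DCFH-DA.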

[29] = tested on: A2C12; experiment: Induction apoptosis in mouse A2C12 cells assessed as ROS production at 10 uM/L using DCFH-DA by flow cytometry relative to control; assay type: functional, cell-based; in short: as §5
[30] = tested on: B3; experiment: Induction apoptosis in mouse B3 cells assessed as ROS production at 10 uM/L using DCFH-DA by flow cytometry relative to control; assay type: functional, cell-based; in short: as §5
[31] = organism: Mus musculus; experiment: Induction apoptosis in mouse betaD5 cells assessed as ROS production at 10 uM/L using DCFH-DA by flow cytometry relative to control; assay type: functional, cell-based; in short: as §5
[32] = organism: Mus musculus; experiment: Induction apoptosis in mouse betaD10 cells assessed as ROS production at 10 uM/L using DCFH-DA by flow cytometry relative to control; assay type: functional, cell-based; in short: as §5
[33] = tested on: Craf/Cmyc; experiment: Induction apoptosis in mouse Craf/Cmyc cells assessed as ROS production at 10 uM/L using DCFH-DA by flow cytometry relative to control; assay type: functional, cell-based; in short: as §5
[34] = tested on: yA3; experiment: Induction apoptosis in mouse yA3 cells assessed as ROS production at 10 uM/L using DCFH-DA by flow cytometry relative to control; assay type: functional, cell-based; in short: as §5
[35] = tested on: yA7; experiment: Induction apoptosis in mouse yA7 cells assessed as ROS production at 10 uM/L using DCFH-DA by flow cytometry relative to control; assay type: functional, cell-based; in short: as §5
[36] = tested on: yB8; experiment: Induction apoptosis in mouse yB8 cells assessed as ROS production at 10 uM/L using DCFH-DA by flow cytometry relative to control; assay type: functional, cell-based; in short: as §5
[37] = tested on: yD1; experiment: Induction apoptosis in mouse yD1 cells assessed as ROS production at 10 uM/L using DCFH-DA by flow cytometry relative to control; assay type: functional, cell-based; in short: as §5
[38] = tested on: yD12; experiment: Induction apoptosis in mouse yD12 cells assessed as ROS production at 10 uM/L using DCFH-DA by flow cytometry relative to control; assay type: functional, cell-based; in short: as §5
[39] = target: DNA topoisomerase 2-alpha (Homo sapiens) (UniProt P11388); experiment: Inhibition of human recombinant topoisomerase 2alpha-mediated relaxation of supercoiled pBR322 after 60 mins using ethidium bromide staining by agarose gel electrophoresis; in short: as §3
[40] = target: DNA topoisomerase 2-alpha (Homo sapiens) (UniProt P11388); experiment: Inhibition of human recombinant topoisomerase 2alpha-mediated relaxation of supercoiled pBR322 at 50 uM after 60 mins using ethidium bromide staining by agarose gel electrophoresis; in short: as §3
[41] = tested on: HUVEC; experiment: Antiangiogenic activity in HUVEC cocultured with human PaSMC assessed as inhibition of capillary-like network formation up to 200 nM after 72 hrs; assay type: functional, cell-based
In short: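 Primary HUVEC (passage 5, retrovirally labelled with RFP) and pulmonary artery vSMC (passage 5) co-seeded at 5×10^4 PaSMC plus 10×10^3 HUVEC per well in EGM-2, briefly spun at 200 g, attached 3 h. Compounds were then added at final 2–200 nM, two replicates per concentration. Networks formed over 72 h at 37 °C, 5% CO2, followed by automated imaging and image analysis of tube formation.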

Sequence of DNA topoisomerase 2-alpha (Homo sapiens) (P11388 whole entry): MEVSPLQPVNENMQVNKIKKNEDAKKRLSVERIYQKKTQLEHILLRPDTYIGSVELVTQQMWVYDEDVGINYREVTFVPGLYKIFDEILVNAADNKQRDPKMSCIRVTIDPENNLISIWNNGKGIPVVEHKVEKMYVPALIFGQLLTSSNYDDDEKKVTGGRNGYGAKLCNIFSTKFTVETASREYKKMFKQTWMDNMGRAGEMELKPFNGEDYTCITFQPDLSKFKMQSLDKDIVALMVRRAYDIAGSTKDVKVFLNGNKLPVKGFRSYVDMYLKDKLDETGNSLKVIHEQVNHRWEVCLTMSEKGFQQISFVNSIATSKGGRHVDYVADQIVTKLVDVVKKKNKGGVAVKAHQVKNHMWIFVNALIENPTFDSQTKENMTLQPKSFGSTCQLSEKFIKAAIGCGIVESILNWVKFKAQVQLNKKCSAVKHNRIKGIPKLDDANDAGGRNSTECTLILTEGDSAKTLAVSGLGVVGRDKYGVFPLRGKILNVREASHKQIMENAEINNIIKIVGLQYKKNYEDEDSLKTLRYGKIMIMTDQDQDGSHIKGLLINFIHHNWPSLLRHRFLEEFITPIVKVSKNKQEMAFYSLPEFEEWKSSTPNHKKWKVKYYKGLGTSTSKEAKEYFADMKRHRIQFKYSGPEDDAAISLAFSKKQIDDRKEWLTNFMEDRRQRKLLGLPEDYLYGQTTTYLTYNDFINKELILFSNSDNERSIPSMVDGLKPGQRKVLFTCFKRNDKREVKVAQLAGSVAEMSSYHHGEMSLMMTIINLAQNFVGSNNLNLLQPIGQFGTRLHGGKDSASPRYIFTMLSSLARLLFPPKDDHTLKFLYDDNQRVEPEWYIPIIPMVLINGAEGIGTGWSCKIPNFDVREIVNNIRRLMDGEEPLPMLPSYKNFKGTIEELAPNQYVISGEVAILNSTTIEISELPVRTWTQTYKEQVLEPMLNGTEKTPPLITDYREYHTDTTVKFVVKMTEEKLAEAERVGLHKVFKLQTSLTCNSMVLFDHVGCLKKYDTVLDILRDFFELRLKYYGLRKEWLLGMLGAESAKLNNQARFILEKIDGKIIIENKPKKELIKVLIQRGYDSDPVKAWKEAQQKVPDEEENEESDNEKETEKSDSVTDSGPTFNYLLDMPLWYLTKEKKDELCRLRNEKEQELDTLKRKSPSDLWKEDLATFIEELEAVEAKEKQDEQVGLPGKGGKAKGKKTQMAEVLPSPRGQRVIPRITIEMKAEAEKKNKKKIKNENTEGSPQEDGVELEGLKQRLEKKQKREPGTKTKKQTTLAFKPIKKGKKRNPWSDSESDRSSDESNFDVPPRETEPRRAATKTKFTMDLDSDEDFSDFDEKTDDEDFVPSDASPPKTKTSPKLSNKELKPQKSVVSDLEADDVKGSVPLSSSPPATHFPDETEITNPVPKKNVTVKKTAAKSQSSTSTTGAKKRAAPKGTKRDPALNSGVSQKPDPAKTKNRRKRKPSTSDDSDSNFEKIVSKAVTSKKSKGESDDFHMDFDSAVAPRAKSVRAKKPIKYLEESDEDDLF

CC[C@@]1(OC(=O)NCCN2C(=O)CCCCCCCCC2=O)C(=O)OCc2c1cc1n(c2=O)Cc2cc3ccccc3nc2-1
IC50 [1]: 1880 nM | IC50 [2]: 8300 nM | IC50 [3]: 12200 nM | Activity [4]: Active | Activity [5]: Active | Activity [6]: Active | Activity [7]: Active | Activity [8]: Active | Activity [9]: Active | Activity [10]: Active | Activity [11]: Active | Activity [12]: Active | Activity [13]: Active | Activity [14]: inactive | Activity [15]: inactive | Activity [16]: inactive | Activity [17]: inactive | Activity [18]: inactive | Activity [19]: inactive | Activity [20]: inactive | Activity [21]: inactive | Activity [22]: inactive | Activity [23]: inactive | Activity [24]: inactive | Activity [25]: inactive | Activity [26]: inactive | Activity [27]: inactive | Activity [28]: inactive | Activity [29]: inactive | Activity [30]: inactive | Activity [31]: inactive | Activity [32]: inactive | Activity [33]: inactive | Activity [34]: inactive | Activity [35]: inactive | Activity [36]: inactive | Activity [37]: inactive | Activity [38]: inactive

CC[C@@]1(OC(=O)NCCNC(=O)CCSSCCC(=O)NCCNC(=O)O[C@]2(CC)C(=O)OCc3c2cc2n(c3=O)Cc3cc4ccccc4nc3-2)C(=O)OCc2c1cc1n(c2=O)Cc2cc3ccccc3nc2-1
IC50 [1]: 150 nM | IC50 [2]: 700 nM | IC50 [3]: 920 nM | Activity [4]: Active | Activity [5]: Active | Activity [6]: Active | Activity [7]: Active | Activity [8]: Active | Activity [9]: Active | Activity [10]: Active | Activity [11]: Active | Activity [12]: Active | Activity [13]: Active | Activity [14]: inactive | Activity [15]: inactive | Activity [39]: Dose-dependent effect | inhibition [40]: Active

CC[C@@]1(OC(=O)NCCN2C(=O)CCCSSCCCC2=O)C(=O)OCc2c1cc1n(c2=O)Cc2cc3ccccc3nc2-1
IC50 [1]: 1210 nM | IC50 [2]: 570 nM | IC50 [3]: 1550 nM | Activity [4]: Active | Activity [5]: Active | Activity [6]: Active | Activity [7]: Active | Activity [8]: Active | Activity [9]: Active | Activity [10]: Active | Activity [11]: Active | Activity [12]: Active | Activity [13]: Active | Activity [14]: inactive | Activity [15]: inactive | Activity [16]: inactive | Activity [41]: inactive
